From ChEMBL document CHEMBL1136957, “Semisynthesis and antiproliferative evaluation of a series of 3'-aminoflavones” (Bioorg Med Chem Lett, 2009)
Activity calls are given as the source filed them. No cut-off for these calls is given here.

Experiments:
KB [1] = experiment: Cytotoxicity against human KB cells at 1 uM after 72 hrs by MTS assay; format: functional
KB [2] = experiment: Cytotoxicity against human KB cells after 72 hrs by MTS assay; format: functional, cell-based
HL-60 [3] = experiment: Induction of apoptosis in human HL60 cells assessed as caspase 3/7 activation at 1 uM relative to control; format: functional
In short: (§1)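 Apoptosis read in HL60 human leukemia cells as caspase 3/7 activity, using DEVD-AMC as substrate. Reported as the optimal compound concentration with fold activation.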

[4] = Inhibition of tubulin assembly at 66 uM
In short: (§2)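 Tubulin assembly inhibition run by the Zavala and Guenard method. Reported as percent inhibition at 6.6 x 10^-5 M, or as IC50 for selected compounds.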

HL-60 [5] = experiment: Induction of apoptosis in human HL60 cells assessed as caspase 3/7 activation at 100 uM relative to control; format: functional; in short: as §1
HL-60 [6] = experiment: Induction of apoptosis in human HL60 cells assessed as caspase 3/7 activation at 10 uM relative to control; format: functional; in short: as §1
[7] = Ratio of IC50 for drug to deoxypodophyllotoxin for tubulin assembly
In short: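 Inhibition of tubulin assembly was run by the Zavala and Guénard method. Compounds were screened at 6.6 × 10^-5 M, and an IC50 was determined only for the most antiproliferative ones. The value is that IC50 divided by the IC50 of deoxypodophyllotoxin, the reference.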

[8] = Inhibition of tubulin assembly; in short: as §2
HL-60 [9] = experiment: Induction of apoptosis in human HL60 cells assessed as caspase 3/7 activation at 0.1 uM relative to control; format: functional; in short: as §1

With `COc1ccc(-c2cc(=O)c3c(O)c(OC)c(OC)c(OC)c3o2)cc1N` the inhibition at 1 µM (KB [1]) was 83%, the IC50 (KB [2]) was 0.16 µM and the “fold change (FC)” value (HL-60 [3]) was 6. It also gave an inhibition [4] of 27%.
In the case of `COc1ccc(-c2cc(=O)c3c(OC)c(OC)c(OC)c(OC)c3o2)cc1N`, the inhibition at 1 µM (KB [1]) is reported as 6% and the “fold change (FC)” value (HL-60 [5]) is reported as “inactive”.
For `COc1ccc(-c2cc(=O)c3c(O)c(OC)c(OC)c(OC)c3o2)cc1` [GARDENIN B], the inhibition at 1 µM (KB [1]) was 28% and the “fold change (FC)” value (HL-60 [5]) was 3.8.
For `COc1ccc(-c2cc(=O)c3c(O)c(OC)c(OC)c(OC)c3o2)cc1O`, the IC50 (KB [2]) was 0.08 µM, the “fold change (FC)” value (HL-60 [3]) was 3.8 and the “fold change (FC)” value (HL-60 [6]) was 5.2. For the same compound, the Ratio IC50 [7] was 27 and the IC50 [8] was 86 µM.
`COc1ccc(-c2cc(=O)c3c(OC)c(OC)c(OC)c(OC)c3o2)cc1[N+](=O)[O-]` gave an inhibition at 1 µM (KB [1]) of 3%.
In the case of `COc1ccc(-c2oc3c(OC)c(OC)c(OC)c(O)c3c(=O)c2OC)cc1O`, the inhibition at 1 µM (KB [1]) is reported as 92%, the IC50 (KB [2]) is reported as 0.02 µM and the “fold change (FC)” value (HL-60 [9]) is reported as 5.7. It also gave a Ratio IC50 [7] of 3 and an IC50 [8] of 10 µM.
Compound `COc1ccc(-c2cc(=O)c3c(O)c(OC)c(OC)c(OC)c3o2)cc1[N+](=O)[O-]` has an inhibition at 1 µM (KB [1]) of 2%.
In the case of `COc1ccc(-c2oc3c(OC)c(OC)c(OC)c(O)c3c(=O)c2Cl)cc1N`, the inhibition at 1 µM (KB [1]) is reported as 86%, the IC50 (KB [2]) is reported as 0.14 µM and the “fold change (FC)” value (HL-60 [3]) is reported as 4.5. It also gave an inhibition [4] of 15%.
For `COc1cc(O)c2c(=O)cc(-c3ccc(OC)c(N)c3)oc2c1`, the inhibition at 1 µM (KB [1]) was 30% and the “fold change (FC)” value (HL-60 [5]) was “inactive”.
For `COc1ccc(-c2cc(=O)c3c(O)cc(O)cc3o2)cc1N`, the inhibition at 1 µM (KB [1]) was 7% and the “fold change (FC)” value (HL-60 [5]) was 4.
For `COc1ccc(-c2cc(=O)c3c(OC)c(OC)c(OC)c(OC)c3o2)cc1` [TANGERETIN], the inhibition at 1 µM (KB [1]) was 12% and the “fold change (FC)” value (HL-60 [5]) was “inactive”.
In the case of `COc1ccc(-c2oc3c(OC)c(OC)c(OC)c(O)c3c(=O)c2Br)cc1[N+](=O)[O-]`, the inhibition at 1 µM (KB [1]) is reported as 23%.
With `COc1ccc(-c2oc3c(OC)c(OC)c(OC)c(O)c3c(=O)c2Br)cc1N` the inhibition at 1 µM (KB [1]) was 55% and the “fold change (FC)” value (HL-60 [3]) was 3.6.
